38 compounds from ChEMBL document CHEMBL2429828, “Discovery of thiazolyl-phthalazinone acetamides as potent glucose uptake activators via high-throughput screening” (Bioorg Med Chem Lett, 2013) can be followed below.

The test system of assay [1] is L6. The assay is described as follows: Induction of glucose uptake in rat L6 cells pulsed with C14-deoxy glucose after 24 hrs in presence of insulin. The class given is functional, cell-based. The conditions noted are these: L6, 24 h. The gist of the method: (§1)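 L6 rat skeletal muscle cells grown in MEM alpha with 10% serum, differentiated at confluence in 2% serum, then serum-starved. Treated overnight; after 24 h, pulsed 10 min with 14C-deoxyglucose in presence of insulin. Uptake read by scintillation after lysis with Microscint PS.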

Assay [2] relates to L6. The assay is described as follows: Induction of glucose uptake in rat L6 cells pulsed with C14-deoxy glucose at 10 uM after 24 hrs in presence of insulin relative to control. The class given is functional. A digest of the protocol:
as §1

Assay [3] addresses T1, Peroxisome proliferator-activated receptor gamma (Homo sapiens) (UniProt P37231).
T1 sequence (whole entry): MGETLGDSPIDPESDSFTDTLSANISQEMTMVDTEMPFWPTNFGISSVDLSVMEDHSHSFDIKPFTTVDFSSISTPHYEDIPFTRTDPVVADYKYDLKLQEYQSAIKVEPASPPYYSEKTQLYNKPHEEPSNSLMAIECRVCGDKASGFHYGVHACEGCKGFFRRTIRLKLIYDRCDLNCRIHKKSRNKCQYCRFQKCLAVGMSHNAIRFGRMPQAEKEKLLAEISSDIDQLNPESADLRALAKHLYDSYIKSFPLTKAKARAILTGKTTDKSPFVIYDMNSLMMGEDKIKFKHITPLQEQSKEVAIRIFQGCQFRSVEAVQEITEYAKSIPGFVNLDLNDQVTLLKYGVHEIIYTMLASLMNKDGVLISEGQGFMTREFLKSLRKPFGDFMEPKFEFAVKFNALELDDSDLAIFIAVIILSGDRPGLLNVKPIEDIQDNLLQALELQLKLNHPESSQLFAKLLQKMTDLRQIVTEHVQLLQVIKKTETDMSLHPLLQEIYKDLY
The assay is described as follows: Transactivation of GAL4 DNA binding domain-fused human PPAR-gamma ligand binding domain transfected in African green monkey CV1 cells after 24 hrs by luciferase reporter gene assay. The assay is classed as cell-based. The conditions noted are these: CV-1. A digest of the protocol: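 CV-1 cells seeded at 25,000 cells/well, incubated overnight, then transiently co-transfected (Lipofectamine 2000) with Gal4-element luciferase reporter and GAL4 DBD–PPAR-γ LBD plasmid. Compounds added 6 h post-transfection for 24 h, then luminescence read. Values expressed as % of 1 µM rosiglitazone response (set as 100%). Triplicates, repeated twice.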
On the technique in general: In a reporter assay the amount or activity of a reporter protein is the signal.

Active and inactive are the calls of the source. No cut-off for these calls is given here.

The term EC50 denotes the concentration needed to bring the measured effect to its halfway point. `Cn1nc(CC(=O)Nc2ccc(Cl)c(C(F)(F)F)c2)c2ccccc2c1=O`: the EC50 in the assay with L6 [1] was 2560 nM. Moreover, the “fold change (FC)” value in the assay with L6 [2] amounted to 2.

Regarding `Cn1nc(CC(=O)Nc2nccs2)c2ccccc2c1=O`, the concentration for a half-maximal effect (EC50) in the assay with L6 [1] turned out to be 120 nM. In addition, in the assay with L6 [2], the “fold change (FC)” value came out at 1.7.

As to `Cn1nc(CC(=O)Nc2nccc3ccccc23)c2ccccc2c1=O`, the EC50 in the assay on L6 [1] stood at 170 nM. Further, the “fold change (FC)” value in the assay with L6 [2] is listed as 4.9.

`Cc1sc(NC(=O)Cc2nn(C)c(=O)c3ccccc23)nc1-c1ccccc1`: the EC50 in the assay with L6 [1] worked out at 10 nM. In the assay on L6 [2], the “fold change (FC)” value was 3.4.

Take `COC(=O)CCCCC(=O)N(C)c1nc(-c2ccccc2)cs1`: the “fold change (FC)” value in the assay on L6 [2] was determined as 1.2.

Consider `Cn1nc(CC(=O)Nc2nc(-c3ccc(F)cc3)cs2)c2ccccc2c1=O`, for which the “fold change (FC)” value in the assay on L6 [2] came to 2.7.

As for `Cn1nc(CC(=O)Nc2ncc(-c3ccccc3)s2)c2ccccc2c1=O`, the “fold change (FC)” value in the assay with L6 [2] is reported as 1.6.

`O=C(Cc1nn(CCO)c(=O)c2ccccc12)Nc1nc(-c2ccccc2)cs1`: in the assay with L6 [2], the “fold change (FC)” value is reported as 0.8.

As to `Cn1nc(CC(=O)Nc2ncc(-c3ccccc3)c(=O)[nH]2)c2ccccc2c1=O`, in the assay with L6 [1], the EC50 is 7470 nM. The “fold change (FC)” value in the assay on L6 [2] is recorded as 1.9.

`O=C(O)CCCCC(=O)Nc1nc(-c2ccccc2)cs1`: the result with L6 [2] was inactive.

On to `CCOC(=O)c1sc(NC(=O)Cc2nn(C)c(=O)c3ccccc23)nc1C`, for which the EC50 with L6 [1] was 40 nM. Besides, the “fold change (FC)” value in the assay with L6 [2] is given as 0.9.

For the compound `Cn1nc(CC(=O)Nc2nc(-c3ccccc3)c(C(=O)O)s2)c2ccccc2c1=O`, the “fold change (FC)” value in the assay on L6 [2] came out at 1.3.

`Cn1nc(CC(=O)Nc2nc(-c3ccccc3)cs2)c2ccccc2c1=O` returned an Activity in assay [3] of 0.3%. Further, in the assay on L6 [1], the EC50 turned out to be 70 nM. In addition, the “fold change (FC)” value in the assay with L6 [2] was 1.8.

`Cn1nc(CC(=O)NCc2n[nH]c(=O)c3ccccc23)c2ccccc2c1=O`: the “fold change (FC)” value with L6 [2] came to 0.8.

As to `Cn1nc(CC(=O)Nc2nccc(=O)[nH]2)c2ccccc2c1=O`, the “fold change (FC)” value in the assay on L6 [2] is on record as 1.2.

For `Cn1nc(CC(=O)Nc2nc(-c3ccc(C(F)(F)F)cc3)cs2)c2ccccc2c1=O`, the “fold change (FC)” value in the assay with L6 [2] was found to be 3.2.

Turning to `Cn1nc(CC(=O)Nc2nc(-c3ccc(Cl)cc3)cs2)c2ccccc2c1=O`, the “fold change (FC)” value in the assay with L6 [2] worked out at 3.4.

For `CCOC(=O)Cc1nn(CC(=O)c2ccccc2)c(=O)c2ccccc12`, the “fold change (FC)” value in the assay on L6 [2] is reported as 1.1.

Consider `Cn1nc(CC(=O)Nc2cc(-c3ccc(F)cc3)on2)c2ccccc2c1=O`, for which the “fold change (FC)” value with L6 [2] was determined as 1.3.

Turning to `O=C(Cc1n[nH]c(=O)c2ccccc12)NNC(=O)c1nc(-c2ccccc2)cs1`, the “fold change (FC)” value in the assay on L6 [2] worked out at 0.9.

Take `Cc1sc(NC(=O)Cc2nn(C)c(=O)c3ccccc23)nc1-c1ccc(Br)cc1`: in the assay on L6 [1], the EC50 was found to be 3 nM. Also, in the assay with L6 [2], the “fold change (FC)” value worked out at 3.4.

As to `Cn1nc(CC(=O)NC23CC4CC(CC(O)(C4)C2)C3)c2ccccc2c1=O`, in the assay on L6 [2], the “fold change (FC)” value is listed as 0.7.

With `COc1ccc(-c2nc(NC(=O)Cc3nn(C)c(=O)c4ccccc34)sc2C)cc1`, the Activity in assay [3] was found to be 1%. Also, in the assay with L6 [1], the EC50 amounted to 9 nM. The “fold change (FC)” value with L6 [2] is 2.9.

Regarding `CN(CCOc1ccc(CC2SC(=O)NC2=O)cc1)c1ccccn1` (centres undefined) [ROSIGLITAZONE], in the assay on L6 [1], the EC50 is 4490 nM. The “fold change (FC)” value with L6 [2] was found to be 1.8.

As for `CCc1oc(NC(=O)Cc2nn(C)c(=O)c3ccccc23)nc1-c1ccccc1`, in the assay on L6 [2], the “fold change (FC)” value was 1.

For `O=C(Cc1n[nH]c(=O)c2ccccc12)Nc1nc(-c2ccccc2)cs1`, the EC50 with L6 [1] came out at 40 nM. In addition, the “fold change (FC)” value in the assay with L6 [2] amounted to 1.8.

As to `Nc1nc(-c2ccccc2)cs1`, the result in the assay on L6 [2] was inactive.

Regarding `O=C(O)Cc1nn(CC(=O)c2ccccc2)c(=O)c2ccccc12`, in the assay on L6 [2], the “fold change (FC)” value is 0.9.

Turning to `Cn1nc(CC(=O)Nc2nc(-c3ccccc3O)cs2)c2ccccc2c1=O`, in the assay on L6 [2], the “fold change (FC)” value is 1.3.

Regarding `NNC(=O)Cc1n[nH]c(=O)c2ccccc12`, in the assay with L6 [2], the result was inactive.

As for `CCOC(=O)Cc1nnc(O)c2ccccc12`, the result in the assay on L6 [2] was inactive.

In the case of `Cn1nc(CC(=O)Nc2nc(-c3ccc(Br)cc3)cs2)c2ccccc2c1=O`, the EC50 in the assay with L6 [1] was found to be 100 nM. The “fold change (FC)” value in the assay on L6 [2] was determined as 3.6.

In the case of `COc1ccc2c(oc3ccccc32)c1NC(=O)Cc1nn(C)c(=O)c2ccccc12`, the “fold change (FC)” value with L6 [2] was 1.3.

For `CCOC(=O)CN(C(=O)Cc1nn(C)c(=O)c2ccccc12)c1nc(-c2ccccc2)cs1`, the half-maximal effective concentration (EC50) in the assay on L6 [1] was 280 nM. Moreover, the “fold change (FC)” value in the assay on L6 [2] was 1.9.

Turning to `CN(C(=O)Cc1nn(C)c(=O)c2ccccc12)c1nc(-c2ccccc2)cs1`, the EC50 in the assay with L6 [1] stood at 5960 nM. The “fold change (FC)” value in the assay with L6 [2] is 1.8.

Turning to `CN(C(=O)CCCCC(=O)O)c1nc(-c2ccccc2)cs1`, in the assay on L6 [2], the “fold change (FC)” value was 0.9.

Consider `O=C(O)Cc1nnc(O)c2ccccc12`, for which the result in the assay with L6 [2] was inactive.

In the case of `CCOC(=O)c1sc(NC(=O)Cc2nn(C)c(=O)c3ccccc23)nc1-c1ccccc1`, the “fold change (FC)” value with L6 [2] turned out to be 1.3.
